Data: publication PMC9071802 (RSC Advances, 2019)

Tested on: P. aeruginosa MH602 lasB reporter strain (PlasB: gfp(ASV))
Test: Quorum sensing inhibition assay, GFP fluorescence of lasB reporter strain
Format: cell-based, Pseudomonas aeruginosa
Conditions: for inhibition at 62.5 µM / inhibition at 125 µM / inhibition at 250 µM: Pseudomonas aeruginosa; for inhibition at 62.5 µM: read-out: Percentage inhibition of GFP fluorescence, 62.5 μM; for inhibition at 62.5 µM / inhibition at 125 µM / inhibition at 250 µM / Percentage inhibition of GFP fluorescence: ± standard deviation, NA: no activity; for inhibition at 125 µM: read-out: Percentage inhibition of GFP fluorescence, 125 μM; for inhibition at 250 µM: read-out: Percentage inhibition of GFP fluorescence, 250 μM; for Percentage inhibition of GFP fluorescence: 250 μM, 250 µM
Method in brief: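 The reporter is a chromosomal lasB promoter–gfp(ASV) fusion responsive to 3-oxododecanoyl-HSL. Cultures were grown overnight in LB10, then diluted 1:100 in ABT with 0.25% tryptone and 0.13% yeast extract plus ampicillin 100 µg mL⁻¹ and gentamicin 20 µg mL⁻¹. Test compound in DMSO was tested at 62.5, 125 or 250 µM, with 1% DMSO controls. Cultures were incubated at 37 °C and shaken briefly before each read. Fluorescence (ex 485/em 535 nm) and OD600 were read every 30 min for 20 h, in triplicate per experiment.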

Compound	inhibition at 62.5 µM [%]	inhibition at 125 µM [%]	inhibition at 250 µM [%]	Percentage inhibition of GFP fluorescence [%]	QSI activity (at 62.5–250 μM)
CCCc1cn(CC(=O)Nc2nc3ccccc3[nH]2)nn1 [6a, N-(1H-Benzo[d]imidazol-2-yl)-2-(4-propyl-1H-1,2,3-triazol-1-yl)acetamide]	25.1 ± 0.37	35.3 ± 20.4	50.5 ± 11.8	–	–
CCCCCc1cn(CC(=O)Nc2nc3ccccc3[nH]2)nn1 [6b, N-(1H-Benzo[d]imidazol-2-yl)-2-(4-pentyl-1H-1,2,3-triazol-1-yl)acetamide]	27.4 ± 2.36	38.8 ± 11.5	43.5 ± 6.23	–	–
CCCCCCCc1cn(CC(=O)Nc2nc3ccccc3[nH]2)nn1 [6c, N-(1H-Benzo[d]imidazol-2-yl)-2-(4-heptyl-1H-1,2,3-triazol-1-yl)acetamide]	25.7 ± 7.62	34.7 ± 11.6	42.8 ± 14.6	–	–
CCCCCCCCCc1cn(CC(=O)Nc2nc3ccccc3[nH]2)nn1 [6d, N-(1H-Benzo[d]imidazol-2-yl)-2-(4-nonyl-1H-1,2,3-triazol-1-yl)acetamide]	30.6 ± 7.62	41.9 ± 4.5	48.5 ± 12.7	–	–
O=C(Cn1cc(Cn2cc(Cl)ccc2=O)nn1)Nc1nc2ccccc2[nH]1 [6f, N-(1H-Benzo[d]imidazol-2-yl)-2-(4-((5-chloro-2-oxopyridin-1(2H)-yl)methyl)-1H-1,2,3-triazol-1-yl)acetamide]	36.1 ± 10.7	52.7 ± 11.9	58.8 ± 5.09	–	–
O=C(Cn1cc(-c2ccccc2)nn1)Nc1nc2ccccc2[nH]1 [6g, N-(1H-Benzo[d]imidazol-2-yl)-2-(4-phenyl-1H-1,2,3-triazol-1-yl)acetamide]	15.1 ± 5.83	17.4 ± 22	46 ± 10.2	–	–
O=C(Cn1cc(-c2ccc(F)cc2)nn1)Nc1nc2ccccc2[nH]1 [6h, N-(1H-Benzo[d]imidazol-2-yl)-2-(4-(4-fluorophenyl)-1H-1,2,3-triazol-1-yl)acetamide]	49 ± 12.3	54.9 ± 2.42	56.1 ± 1.77	–	–
O=C(Cn1cc(-c2ccc(Cl)cc2)nn1)Nc1nc2ccccc2[nH]1 [6i, N-(1H-Benzo[d]imidazol-2-yl)-2-(4-(4-chlorophenyl)-1H-1,2,3-triazol-1-yl)acetamide]	52.9 ± 8.86	60.5 ± 6.16	65 ± 8.25	–	–
O=C(Cn1cc(-c2ccc(Br)cc2)nn1)Nc1nc2ccccc2[nH]1 [6j, N-(1H-Benzo[d]imidazol-2-yl)-2-(4-(4-bromophenyl)-1H-1,2,3-triazol-1-yl)acetamide]	45.7 ± 5.44	46.2 ± 8.52	50.7 ± 10.9	–	–
Cc1ccc(-c2cn(CC(=O)Nc3nc4ccccc4[nH]3)nn2)cc1 [6k, N-(1H-Benzo[d]imidazol-2-yl)-2-(4-(p-tolyl)-1H-1,2,3-triazol-1-yl)acetamide]	36.8 ± 6.63	32.3 ± 22.2	35.9 ± 13.8	–	–
CC(C)(C)c1ccc(-c2cn(CC(=O)Nc3nc4ccccc4[nH]3)nn2)cc1 [6l, N-(1H-Benzo[d]imidazol-2-yl)-2-(4-(4-(tert-butyl)phenyl)-1H-1,2,3-triazol-1-yl)acetamide]	–	–	35.2 ± 8.78	–	–
O=C(Cn1cc(-c2ccc(O)cc2)nn1)Nc1nc2ccccc2[nH]1 [6m, N-(1H-Benzo[d]imidazol-2-yl)-2-(4-(4-hydroxyphenyl)-1H-1,2,3-triazol-1-yl)acetamide]	34.4 ± 4.97	45.7 ± 6.21	58.4 ± 7.75	–	–
COc1ccc(-c2cn(CC(=O)Nc3nc4ccccc4[nH]3)nn2)cc1 [6n, N-(1H-Benzo[d]imidazol-2-yl)-2-(4-(4-methoxyphenyl)-1H-1,2,3-triazol-1-yl)acetamide]	–	5.16 ± 16.6	20 ± 14	–	–
O=C(Cn1cc(-c2ccc(C(F)(F)F)cc2)nn1)Nc1nc2ccccc2[nH]1 [6o, N-(1H-Benzo[d]imidazol-2-yl)-2-(4-(4-(trifluoromethyl)phenyl)-1H-1,2,3-triazol-1-yl)acetamide]	57.5 ± 7.73	59.9 ± 7.99	64.2 ± 7.3	–	–
O=C(Cn1cc(-c2cccc([N+](=O)[O-])c2)nn1)Nc1nc2ccccc2[nH]1 [6q, N-(1H-Benzo[d]imidazol-2-yl)-2-(4-(3-nitrophenyl)-1H-1,2,3-triazol-1-yl)acetamide]	28.2 ± 10.2	36 ± 6.13	39.4 ± 5.14	–	–
CCCc1cn(CC(=O)Nc2nc3cc(C)c(C)cc3[nH]2)nn1 [7a, N-(5,6-Dimethyl-1H-benzo[d]imidazol-2-yl)-2-(4-propyl-1H-1,2,3-triazol-1-yl)acetamide]	19.9 ± 3.8	22.1 ± 14.7	31.8 ± 11	–	–

Compound	inhibition at 62.5 µM [%]	inhibition at 125 µM [%]	inhibition at 250 µM [%]	Percentage inhibition of GFP fluorescence [%]	QSI activity (at 62.5–250 μM)
CCCCCc1cn(CC(=O)Nc2nc3cc(C)c(C)cc3[nH]2)nn1 [7b, N-(5,6-Dimethyl-1H-benzo[d]imidazol-2-yl)-2-(4-pentyl-1H-1,2,3-triazol-1-yl)acetamide]	16.9 ± 5.74	20.2 ± 11.5	26.6 ± 20.8	–	–
CCCCCCCCCc1cn(CC(=O)Nc2nc3cc(C)c(C)cc3[nH]2)nn1 [7d, N-(5,6-Dimethyl-1H-benzo[d]imidazol-2-yl)-2-(4-nonyl-1H-1,2,3-triazol-1-yl)acetamide]	37.1 ± 7.75	41.6 ± 5.08	44.6 ± 3.87	–	–
Cc1cc2nc(NC(=O)Cn3cc(CSc4nc5ccccc5[nH]4)nn3)[nH]c2cc1C [7e, 2-(4-(((1H-Benzo[d]imidazol-2-yl)thio)methyl)-1H-1,2,3-triazol-1-yl)-N-(5,6-dimethyl-1H-benzo[d]imidazol-2-yl)acetamide]	15.1 ± 9.82	–	16 ± 26.1	–	–
Cc1cc2nc(NC(=O)Cn3cc(Cn4cc(Cl)ccc4=O)nn3)[nH]c2cc1C [7f, 2-(4-((5-Chloro-2-oxopyridin-1(2H)-yl)methyl)-1H-1,2,3-triazol-1-yl)-N-(5,6-dimethyl-1H-benzo[d]imidazol-2-yl)acetamide]	26.1 ± 7.69	29 ± 13.6	36.8 ± 7.9	–	–
Cc1cc2nc(NC(=O)Cn3cc(-c4ccccc4)nn3)[nH]c2cc1C [7g, N-(5,6-Dimethyl-1H-benzo[d]imidazol-2-yl)-2-(4-phenyl-1H-1,2,3-triazol-1-yl)acetamide]	28.5 ± 8.41	29.9 ± 17.4	47.6 ± 14.4	–	–
Cc1cc2nc(NC(=O)Cn3cc(-c4ccc(Br)cc4)nn3)[nH]c2cc1C [7h, 2-(4-(4-Bromophenyl)-1H-1,2,3-triazol-1-yl)-N-(5,6-dimethyl-1H-benzo[d]imidazol-2-yl)acetamide]	31.2 ± 5.02	44.7 ± 14.3	57.6 ± 7.43	–	–
Cc1ccc(-c2cn(CC(=O)Nc3nc4cc(C)c(C)cc4[nH]3)nn2)cc1 [7i, N-(5,6-Dimethyl-1H-benzo[d]imidazol-2-yl)-2-(4-(p-tolyl)-1H-1,2,3-triazol-1-yl)acetamide]	–	14.9 ± 8.82	50.7 ± 12.3	–	–
Cc1cc2nc(NC(=O)Cn3cc(-c4ccc(O)cc4)nn3)[nH]c2cc1C [7j, N-(5,6-Dimethyl-1H-benzo[d]imidazol-2-yl)-2-(4-(4-hydroxyphenyl)-1H-1,2,3-triazol-1-yl)acetamide]	17.6 ± 6.21	24.2 ± 14.5	> 40	44.73 ± 13.15	–
COc1ccc(-c2cn(CC(=O)Nc3nc4cc(C)c(C)cc4[nH]3)nn2)cc1 [7k, N-(5,6-Dimethyl-1H-benzo[d]imidazol-2-yl)-2-(4-(4-methoxyphenyl)-1H-1,2,3-triazol-1-yl)acetamide]	20.4 ± 2.59	24.3 ± 23.3	> 40	40.82 ± 23.41	–
Cc1cc2nc(NC(=O)Cn3cc(-c4ccc(C(F)(F)F)cc4)nn3)[nH]c2cc1C [7l, N-(5,6-Dimethyl-1H-benzo[d]imidazol-2-yl)-2-(4-(4-(trifluoromethyl)phenyl)-1H-1,2,3-triazol-1-yl)acetamide]	36.1 ± 7.67	56.4 ± 5.85	65.8 ± 1.91	–	–
Cc1cc2nc(NC(=O)Cn3cc(-c4ccc([N+](=O)[O-])cc4)nn3)[nH]c2cc1C [7m, N-(5,6-Dimethyl-1H-benzo[d]imidazol-2-yl)-2-(4-(4-nitrophenyl)-1H-1,2,3-triazol-1-yl)acetamide]	21 ± 10.3	31.5 ± 16.2	53.9 ± 9.78	–	–
Cc1cc2nc(NC(=O)Cn3cc(-c4cccc([N+](=O)[O-])c4)nn3)[nH]c2cc1C [7n, N-(5,6-Dimethyl-1H-benzo[d]imidazol-2-yl)-2-(4-(3-nitrophenyl)-1H-1,2,3-triazol-1-yl)acetamide]	34.2 ± 7.43	34.4 ± 14.1	46.7 ± 4.87	–	–
O=C(CCc1cn(CC(=O)NC2CCCCC2)nn1)Nc1nc2ccccc2[nH]1 [10a, N-(1H-Benzo[d]imidazol-2-yl)-3-(1-(2-(cyclohexylamino)-2-oxoethyl)-1H-1,2,3-triazol-4-yl)propanamide]	38.4 ± 7.72	42.4 ± 8.46	47.4 ± 2.69	–	38–47%
O=C(Cn1cc(CCC(=O)Nc2nc3ccccc3[nH]2)nn1)Nc1ccccn1 [10b, N-(1H-Benzo[d]imidazol-2-yl)-3-(1-(2-oxo-2-(pyridin-2-ylamino)ethyl)-1H-1,2,3-triazol-4-yl)propanamide]	4.4 ± 2.93	15.6 ± 7.17	28.5 ± 17.5	–	–
O=C(CCCc1cn(CC(=O)NC2CCCC2)nn1)Nc1nc2ccccc2[nH]1 [11a, N-(1H-Benzo[d]imidazol-2-yl)-4-(1-(2-(cyclopentylamino)-2-oxoethyl)-1H-1,2,3-triazol-4-yl)butanamide]	42.3 ± 10.3	45.9 ± 8.18	51.2 ± 7.1	–	–
